Cneo AK release: Cryptococcus neoformans cell lysis inducers, primary screen, AK release luminescence, single concentration; AID 651654, 2012; C. neoformans lysis, adenylate kinase release luminescence, 4 h; normalised: neutral wells 0, clomiphene wells 100; lysis activity, % at 15 µM; 0.2% of 360,000 active;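 active = mean lysis activity across replicates of at least 80%, whatever share of replicates individually reach that level; inactive = mean lysis activity below 80%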
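Material: C. neoformans cells; Schedule: 4 h static compound exposure, 37 °C, read 1 h post-reagent; Measured by: adenylate kinase release luminescence; Read-out: signal increase indicating cell lysis; Controls: Clomiphene as positive lysis control.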
PfHsp90 set2: growth inhibition of PfHsp90-expressing yeast, primary screen, antimalarial PfHsp90 inhibitor project, S. cerevisiae, BacTiter-Glo luminescence, single point, set 2 | 0.32% of 310,000 active | inhibition, % at 9.4 µM | BacTiter-Glo ATP, 48 h; yeast lacking PDR1 and PDR3 efflux regulators;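 active = every replicate shows inhibition above about 80%, whatever the replicate mean, limit read from the data; inconclusive = mean inhibition reaches the set limit but some replicate falls short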;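 note: 0% = DMSO neutral controls and 100% = 20 µM radicicol positive controls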
rRNA inh HTS: reduced GFP signal of wild-type E. coli, primary screen, bacterial rRNA inhibitor project, GFP/RFP fluorescence, OD600, single point; E. coli WT GFP vs humanized-ribosome RFP mutants, 24 h; hits give low values; DMSO median 0, no signal -100; 1.6% of 350,000 active; GFP signal change (wild-type ribosome), % (test concentration not listed);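 active = significant combined selectivity score with lowered wild-type GFP, culture density cut under 30%, mutant RFP and density less affected; inactive = any of these conditions unmet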
DENV2 CPE rescue: inhibitors of DENV2 cytopathic effect, primary screen, cell-based, plate reader, single concentration; DENV2-infected cells, cytopathic effect rescue; CPE inhibition, % at 9.99 µM; 1.7% of 350,000 active; AID 651640, 2012; in the data active = CPE inhibition above about 20%, passing the limit was not always enough; inconclusive = no clear call, values can overlap the other calls; tested in BHK-21 cells;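 note: 0% = median of neutral control wells and 100% = median of positive control wells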
MLL AF4-AF9 inh: inhibitors of AF4 peptide binding to AF9, primary screen, biochemical, AlphaScreen, biotin-AF4 peptide, FLAG-AF9, single point | Protein AF-9 (Homo sapiens), P42568 | inhibition, % at 10 µM | 0.47% of 350,000 active;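 active = every replicate reaching a set inhibition limit, whatever the replicate mean, cut at about 25% in these data; inconclusive = mean inhibition reaches that limit but some replicates miss it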;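 note: 0% = plate neutral control median and 100% = total signal loss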
Target sequence (P42568 whole entry, looked up): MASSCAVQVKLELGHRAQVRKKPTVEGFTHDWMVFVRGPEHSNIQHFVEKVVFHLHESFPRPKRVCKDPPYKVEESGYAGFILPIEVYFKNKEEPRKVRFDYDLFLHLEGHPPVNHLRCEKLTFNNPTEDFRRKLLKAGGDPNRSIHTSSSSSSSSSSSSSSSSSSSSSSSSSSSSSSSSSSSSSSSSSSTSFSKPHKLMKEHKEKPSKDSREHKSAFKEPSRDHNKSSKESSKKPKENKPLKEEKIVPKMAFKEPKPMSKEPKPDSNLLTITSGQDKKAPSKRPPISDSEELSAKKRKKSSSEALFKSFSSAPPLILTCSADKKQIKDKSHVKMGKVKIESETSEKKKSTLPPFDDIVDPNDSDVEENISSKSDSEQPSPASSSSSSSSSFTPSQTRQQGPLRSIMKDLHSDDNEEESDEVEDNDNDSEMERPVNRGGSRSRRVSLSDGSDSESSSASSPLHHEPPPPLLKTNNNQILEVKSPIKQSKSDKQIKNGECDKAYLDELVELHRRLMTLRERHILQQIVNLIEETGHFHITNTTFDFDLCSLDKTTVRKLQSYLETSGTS
S100A4 MyoIIA: inhibitors of S100A4-myosin IIA peptide binding, primary screen, biochemical, fluorescence polarization, TAMRA-MyoIIA peptide | AID 652163, 2013 | inhibition, % at 10.7 µM | 0.14% of 360,000 active | Protein S100-A4 (Homo sapiens), P26447;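 active = mean inhibition of at least 70% across replicates, with every replicate also reaching that level; inconclusive = mean inhibition reaches 70% but some replicates fall short; inactive = mean inhibition below 70%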
Target sequence (P26447 whole entry, looked up): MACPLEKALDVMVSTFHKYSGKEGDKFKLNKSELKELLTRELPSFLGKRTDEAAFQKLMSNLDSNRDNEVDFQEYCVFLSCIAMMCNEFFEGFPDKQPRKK
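Test system: S100A4 monomer protein; Medium: HEPES pH 7.2 with CaCl2, KCl, NaCl, DTT, Triton; Probe or stimulus: TAMRA-labelled myosin IIA heavy-chain peptide probe, 5 nM; Doses: one dose per compound; Times: polarization read 5 min after assay mix addition, stable 5–60 min; Benchmarks: neutral control DMSO, positive control TFP.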
AID977621: growth inhibition of wild-type GFP E. coli, dose response, H69 mutant RFP, cherry-pick; shares compounds with rRNA inh HTS; E. coli wild-type GFP strain growth, fluorescence, 24 h; activity change, negative = inhibition at 50 µM; 1,900 tested, under 10 active;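 active = Wild-type ribosome reporter drop at least double the humanized mutant ribosome reporter drop, growth loss under a set limit; inconclusive = no clear call, values can overlap the other calls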;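 note: wild-type GFP and H69 mutant RFP strains grown together 50/50 in each well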
AID977628: E. coli growth inhibition, wild-type GFP versus h24 humanized RFP strain, dose response, h24 mutant RFP vs wild-type GFP, cherry-pick; E. coli WT GFP strain growth, fluorescence, 24 h; 1,900 tested, under 10 active; activity change, negative = inhibition at 50 µM; shares compounds with rRNA inh HTS; AID 977628, 2014;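 active = compound lowering the normal-ribosome reporter at least twice as much as the humanized-ribosome reporter, growth loss under a set limit; inconclusive = no clear call, values can overlap the other calls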;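 note: wild-type GFP and h24 humanized RFP strains co-cultured 1 to 1 per well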
* = called active by the depositor; ? = inconclusive; . = no result shown. An excerpt weighted towards active compounds, which were near 3.2% of everything screened.

SMILES | Cneo AK release | PfHsp90 set2 | rRNA inh HTS | DENV2 CPE rescue | MLL AF4-AF9 inh | S100A4 MyoIIA | AID977621 | AID977628
COc1ccc(NC(=O)Nc2ccc3c(c2)C(=O)N([C@@H](C)CO)C[C@@H](C)[C@@H](CN(C)S(=O)(=O)c2ccc(C)cc2)OCCCC[C@@H](C)O3)cc1 | 0 | . | -4 | 11 | -7 | 2 | . | .
CC(/C=N\N1CCN(Cc2ccc(C)cc2)CC1)=C\c1ccccc1 | . | 8 | -15 | 0 | 5 | -1 | . | .
Cc1cc(N2CCOCC2)n2nc(C)c(-c3ccc(Cl)cc3)c2n1 | 1 | 13 | 15 | -1 | -1 | -2 | . | .
Cc1cc(C(C)(C)C)oc1C(=O)N(CC(=O)NC1CCCC1)c1c(C)cccc1C | . | -5 | -25* | -3 | -14 | 3 | . | -15
COC(=O)CSc1nnc(-c2ccc(NS(=O)(=O)c3ccccc3)cc2)o1 | -1 | 6 | . | . | . | . | . | .
COc1ccccc1-c1cnc2c(c1)C(=O)N([C@@H](C)CO)C[C@H](C)[C@@H](CN(C)C(=O)c1cccnc1)O2 | 2 | . | 0 | 3 | 5 | 4 | . | .
C[C@@H]1CN([C@H](C)CO)C(=O)c2cccc(NS(=O)(=O)c3ccccc3)c2O[C@@H]1CN(C)C(=O)Nc1ccccc1 | 7 | . | 2 | 2 | -12 | 7 | . | .
CCC(C(=O)Nc1ccsc1C(=O)OC)c1ccccc1 (stereo not drawn) | . | -6 | -29* | -2 | -5 | 1 | -12 | -5.7
CCOC(=O)c1ccc(NC(=O)COc2ccc(CNCCO)cc2OCC)cc1 | . | 13 | -24* | 1 | 2 | -7 | -11 | -4.7
N/C(Cc1cccc2ccccc12)=N\OC(=O)c1ccc(Br)o1 | . | . | 20 | -1 | -5 | 1 | . | .
Cc1ccc(CSc2nnc3c(n2)OC2(Nc4ccccc4-3)C(=O)Nc3ccc(F)cc32)cc1 (stereo not drawn) | -3 | 29 | -15 | -4 | -36 | 3 | . | .
CC(=O)Oc1ccc(N(C(C)=O)S(=O)(=O)c2ccc(Cl)cc2)c2ccccc12 | -2 | 6 | -23* | -5 | 0 | -9 | -13 | ?
COCCn1c(SCC(=O)Nc2ccccc2OC)nc2ccccc21 | . | 21 | -24* | 3 | -6 | -2 | -3 | ?
CC1Cc2ccccc2N1C(=O)CN1C(=O)NC(C)(CCc2ccccc2)C1=O (stereo not drawn) | 3 | 4 | -18* | ? | 5 | 5 | -3.6 | -13
O=C(NCCc1ccccn1)c1cccc(S(=O)(=O)N2CCc3ccccc32)c1 | -2 | . | -18* | 4 | 1 | 18 | . | ?
CNC(=O)C[C@@H]1CC[C@H]2[C@@H](COC[C@H](O)CN2Cc2ccncc2)O1 | 1 | . | 2 | 19 | -2 | 5 | . | .
Nc1nc2ccccc2n1CCOc1ccc(F)cc1 | 2 | 8 | -21* | 8 | 5 | 0 | -6.1 | -14
C[C@@H]1NS(=O)(=O)c2c(F)cccc2O[C@@H]1c1ccccc1 | . | . | -22* | -1 | -4 | -3 | . | ?
O=C(Cn1c(CO)nc2ccccc21)NCCc1ccc(F)cc1 | -1 | -6 | -19* | -2 | -1 | 3 | ? | .
COc1ccc(CNC(=O)c2sc3nc4c(c(C(F)(F)F)c3c2N)CCC4)cc1OC | -3 | -8 | -19* | 0 | 3 | -1 | -0.68 | 3.3
COc1ccc(C)cc1NCc1ccc([N+](=O)[O-])cc1 | -3 | 5 | -2 | -2 | 23 | -2 | . | .
COc1ccc2c3c(n(C)c2c1)[C@H](CO)N(C(=O)Nc1ccc(F)cc1)CC31CCN(C(=O)c2ccccc2F)CC1 | . | . | 1 | -11 | 0 | -7 | . | .
O=C(CCc1ccccc1)c1ccc2c(c1)OCCCO2 | -3 | . | . | . | . | . | . | .
COc1ccc(Nc2ccnc3ccccc23)cc1 | . | 7 | . | . | . | . | . | .
COCc1nnc(NC(=O)c2ccc(S(=O)(=O)N3CCCC3)cc2)o1 | 1 | . | -23* | -2 | 0 | -3 | -16 | .
SMILES | Cneo AK release | PfHsp90 set2 | rRNA inh HTS | DENV2 CPE rescue | MLL AF4-AF9 inh | S100A4 MyoIIA | AID977621 | AID977628
NC(=O)c1cccnc1Oc1ccc(Cl)cc1Cl | . | -5 | -31* | 9 | 2 | 3 | -6.9 | -13
CO[C@H]1CN(C)C(=O)c2cc(NC(=O)C3CCC3)ccc2OC[C@@H](C)N(C(=O)CN(C)C)C[C@H]1C | -2 | . | -1 | -2 | 1 | -1 | . | .
Cc1ccc(S(=O)(=O)N2CC[C@@H]3[C@H](CO)Nc4ccc(-c5ccc(C#N)cc5)cc4[C@@H]32)cc1 | -14 | . | -11 | -12 | . | . | . | .
O=C1c2ccccc2CSc2c(O)cccc21 | -2 | . | -31* | 6 | -1 | -12 | -10 | -11
CC(C)C[C@@H](CSc1ccccc1)N1CCN(CC(C)C)CCC1=O | 1 | 5 | -23* | 0 | -7 | -9 | ? | .
COc1cc(C(=O)NC(=S)Nc2ccc3c(c2)OCO3)cc(OC)c1OC | 0 | -4 | 13 | ? | -2 | -2 | . | .
O=C(Nc1ccc(F)c(Cl)c1)C1CC2CCC1C2 (stereo not drawn) | -1 | -24 | -28* | -5 | -4 | -2 | 4.3 | 5
Cc1onc(-c2ccccc2)c1C(=O)Oc1ccccc1 | -1 | . | -29* | 2 | 0 | -8 | -3.3 | -3
COc1ccc(CNC(=O)CCS(=O)(=O)c2ccc3c(c2)NC(=O)C(C)S3)cc1 (stereo not drawn) | 2 | 13 | 4 | 1 | -4 | -7 | . | .
CC(=O)c1c(C)[nH]c(C(=O)OCC(=O)N2CCN(c3ccccc3)CC2)c1C | 0 | . | 1 | ? | -4 | 0 | . | .
O=C(c1cc(S(=O)(=O)N2CCOCC2)ccc1Cl)N1CCc2ccccc2C1 | 0 | -8 | -20* | -1 | 1 | -2 | -12 | -9.1
C[C@@H]1CN([C@@H](C)CO)C(=O)c2cc(NC(=O)Nc3ccccc3)ccc2O[C@H]1CN(C)S(=O)(=O)c1ccc(Cl)cc1 | -3 | . | -6 | -15 | 2 | 7 | . | .
